# Rows were chosen to be rich in hits. Some 4.5% of all compounds tested hit in one or more screens of this group.
# TAAR1 antag: antagonists of human TAAR1; inhibition, % at 3 µM; actives 1.5% (n = 360,000); CHO RD-HGA16 TAAR1, Fluo-8 calcium fluorescence, antagonist; AID 624466;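 active = inhibition above a per-plate cutoff, the mean inhibition of test compounds on that plate plus 3 SD, cut at about 49% in these data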
#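 Test system – hTAAR1-expressing CHO RD-HGA16 cells, Gα16-coupled · Also added – β-PEA at EC80 concentration, post-compound challenge · Compound – 3 µM, single point · Incubation – dye loading 75 min at 37 °C, then 30 min room temperature · Measured by – Fluo-8 intracellular calcium dye fluorescence, real-time kinetic reads · Benchmarks – vehicle and agonist controls · Replicates – singlicate, one well per test compound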
# OX1R antag-1: antagonists of human orexin 1 receptor (OX1R); O43613; OX1R-expressing cells, FRET antagonist read-out; inhibition, % at 6.6 µM; actives 1.8% (n = 330,000); in the data active = inhibition mostly above about 38%, no sharp cut-off; inactive = mostly below about 40%
# Target sequence (O43613 whole entry, looked up): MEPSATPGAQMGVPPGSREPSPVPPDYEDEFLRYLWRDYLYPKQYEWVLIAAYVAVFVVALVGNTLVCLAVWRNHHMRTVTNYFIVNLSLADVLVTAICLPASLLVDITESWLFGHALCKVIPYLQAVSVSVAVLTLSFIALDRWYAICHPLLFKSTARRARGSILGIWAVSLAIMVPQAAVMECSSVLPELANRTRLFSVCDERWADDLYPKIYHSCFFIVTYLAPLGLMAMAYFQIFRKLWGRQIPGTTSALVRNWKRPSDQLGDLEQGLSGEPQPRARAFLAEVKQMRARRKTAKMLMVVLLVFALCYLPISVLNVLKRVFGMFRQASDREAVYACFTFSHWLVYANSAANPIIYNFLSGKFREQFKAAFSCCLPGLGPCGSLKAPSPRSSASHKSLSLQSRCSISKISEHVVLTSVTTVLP
# GPR7 antagonist: blocks human GPR7 receptor signaling | P48145 | GPR7-expressing cells, fluorescence antagonist assay | inhibition, % at 4.4 µM | actives 1.1% (n = 290,000) | AID 1861; in the data active = inhibition above about 16%, passing the limit was not always enough;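 note: cells stimulated with the agonist NPW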
# CHO parental Ca: counter-screen for OX1R antagonists: effect in parental CHO cells; parental CHO-K1, ATP-induced calcium, Fluo-8 fluorescence; inhibition, % at 5.6 µM; actives 0.63% (n = 330,000); AID 463079;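 active = inhibition above that plate's mean sample inhibition plus 3 SD, cut at about 26% in these data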
#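 Assay system – parental CHO cells · Reagent – ATP stimulus · Detection – intracellular calcium via Fluo-8 no-wash fluorescent dye · Evaluation – percent inhibition of ATP-evoked calcium rise, normalized to controls · Controls – ATP wells versus no-ATP DMSO wells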
# OX1R antag-2: antagonists of human orexin 1 receptor. CHO/OX1R cells, Fluo-8 calcium fluorescence, orexin A. AID 434989. actives 0.43% (n = 330,000). O43613. inhibition, % at 5 µM;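 active = inhibition above its plate's threshold, mean inhibition of all tested compounds on the plate plus 3 SD, cut at about 37% in these data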
# TAAR1 ag: human TAAR1 agonism. actives 0.99% (n = 360,000). activation, % at 3 µM. AID 624467. CHO RD-HGA16 TAAR1, Fluo-8 calcium fluorescence; vehicle wells 0%, saturating PEA agonist 100%. Q96RJ0;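 active = activation above the mean activation of all test compounds in the run plus 3 SD, cut at about 38% in these data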
#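 System: CHO-derived RD-HGA16 cells with stable Gα16 and human TAAR1. Times: 17-24 h plating, Fluo-8 75 min 37 °C, 30 min RT. Measured by: calcium-sensitive Fluo-8 signal, excitation 470-495, emission 515-575 nm. Read-out basis: % activation relative to PEA EC100 response. Control set: DMSO and PEA EC100. Repeats: no replicates (n 1).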
# Hits are given with their value; – = inactive; · = not tested or not shown.
SMILES,TAAR1 antag,OX1R antag-1,GPR7 antagonist,CHO parental Ca,OX1R antag-2,TAAR1 ag
CN(C)c1ccc(/C=C/C(=O)c2ccc(O)cc2)cc1,–,·,·,·,·,49
Cc1ccc(-c2nc(NC(=O)c3nn(C)cc3[N+](=O)[O-])sc2C)cc1,–,–,–,–,–,–
CC(=O)N1CCN(C(=O)c2ccc3c(c2)S(=O)(=O)c2ccccc2C3=O)CC1,–,69,–,–,–,–
O=C(NCCc1ccccc1)c1cccs1,–,–,–,–,–,–
Cc1ccccc1NC1=C/C(=N\S(=O)(=O)c2ccc(C(=O)O)cc2)c2ccccc2C1=O,–,59,–,–,–,–
CC(C)(C)c1ccccc1NC(=O)Nc1nc(C(N)c2ccccc2Cl)cs1 (stereo unspecified),–,·,·,·,·,44
O=C(CN1CCN(c2ccccc2O)CC1)Nc1cc([N+](=O)[O-])ccc1Cl,–,58,–,–,–,–
COc1cc2[nH]c(Cl)c([N+](=O)[O-])c2cc1OC,–,73,–,–,–,–
COc1ccccc1CNc1ccc2c(c1)OC[C@H](CC(C)C)NS2(=O)=O,–,·,·,·,·,–
C[C@@H]1COc2cc(N3CCOCC3)ccc2S(=O)(=O)N1,–,·,·,·,·,–
CCCCC[C@@H]1C=C(C(=O)O)[C@H](c2ccc(Cl)c(Cl)c2)N1S(=O)(=O)c1ccc(C)cc1,–,–,·,–,–,–
O=[N+]([O-])c1ccc(-c2nc(-c3ccncc3)no2)cc1,–,64,–,–,–,–
O=C(CCSc1nnc(-c2ccco2)o1)Nc1ccc(Cl)cc1,–,–,–,–,–,41
COc1ccc(CN2CCNC(=O)C2CC(=O)NCCN2CCCCC2=O)c(F)c1 (stereo unspecified),–,–,–,–,–,–
COc1ccc(-c2cc(C)nc(SCc3cccc(C(=O)O)c3)n2)cc1,–,–,–,–,–,–
O=C(Cn1nc(C(=O)O)c2ccccc2c1=O)Nc1cccc(S(=O)(=O)N2CCCCCC2)c1,–,–,·,32,43,–
O=C(N/N=C/c1ccccn1)c1cccc([N+](=O)[O-])c1,–,–,–,–,–,–
Cc1cc2nn(-c3cccc4ccccc34)nc2cc1NC(=O)c1cccs1,–,56.9,–,–,–,–
CC(=O)Oc1ccc2oc(/C=C/N(C)C)c([N+](=O)[O-])c2c1,–,50,–,–,–,–
CCc1ccc([C@@H]2CC=C(C(=O)O)[C@H](c3ccc(Cl)cc3)N2S(=O)(=O)c2ccc(C)cc2)cc1,52,–,·,–,–,–
CC/C(=N\NC(=O)C1CCCC1)c1cccc(Br)c1,–,·,–,·,·,–
COc1cc(C(=O)COC(=O)c2cc([N+](=O)[O-])ccc2N2CCOCC2)ccc1OC(F)F,–,–,·,–,–,–
C[C@H](CO)N1C[C@H](C)[C@@H](CN(C)C(=O)Nc2cccc(Oc3ccccn3)c2)OCc2cn(nn2)CCCC1=O,–,·,·,·,·,–
COCc1[nH]nc2c1C(c1ccc(C)cc1)N(Cc1ccccc1)C2=O (stereo unspecified),–,·,·,·,·,–
FC(F)(F)c1cccc(NC(=S)NCc2ccc(Cl)cc2)c1,–,–,28,–,–,–
SMILES,TAAR1 antag,OX1R antag-1,GPR7 antagonist,CHO parental Ca,OX1R antag-2,TAAR1 ag
O=c1oc2ccccc2c(O)c1CN1CCCCC1,–,68,–,–,–,–
Cc1ccc([C@@H]2C[C@H]3[C@@H](CN2S(=O)(=O)c2ccc(Cl)cc2)C(=O)C[C@@H](c2ccc(C)cc2)N3S(=O)(=O)c2ccc(Cl)cc2)cc1,–,·,·,·,·,–
Cc1ccc(Sc2c([N+](=O)[O-])ncn2C)cc1,–,–,–,–,–,–
CCN1C(=O)/C(=C/N2CCc3ccccc32)SC1=S,·,–,–,–,–,·
C[C@@H]1CN([C@@H](C)CO)S(=O)(=O)c2ccc(Br)cc2O[C@H]1CN(C)C(=O)c1ccccc1,–,·,·,·,·,–
COc1ccc(CS(=O)(=O)CC(C)(O)c2ccccc2Cl)cc1 (stereo unspecified),–,–,–,–,–,–
O=C(Nc1ccccc1)Nc1ccc(S(=O)(=O)N2CCCCC2)cc1,–,–,–,38,–,50
CC1(C(=O)NS(=O)(=O)c2ccc(C#N)cc2)CCN1C(=O)C1(c2ccccc2)CCCC1 (stereo unspecified),–,·,·,·,·,–
COc1cc(C2NC(=O)NC(C)=C2C(=O)OC2CCCCC2)cc(Cl)c1O (stereo unspecified),–,–,–,–,–,–
COc1ccc(-c2cc(C)no2)cc1S(=O)(=O)N1CCN(c2cccc(C)c2)C(C)C1 (stereo unspecified),–,–,–,–,–,–
O=C(NCc1ccccc1)[C@@H]1CCCN1C(=O)[C@H]1CCCN1C(=O)C1CCCCC1,–,·,·,·,·,–
O=C(Nc1ccc(Cl)c(Cl)c1)c1ccncc1,–,–,–,–,–,–
O=C(NCCN1CCOCC1)c1ccc(NS(=O)(=O)c2cccc([N+](=O)[O-])c2)cc1,–,52,·,–,–,–
COCCNC(=O)C1CCCN(Cc2ccc(-c3ccccc3)cc2)CC1 (stereo unspecified),–,·,·,·,·,–
O=C(COC(=O)C1(c2ccc(Cl)cc2)CCCC1)NC1CCS(=O)(=O)C1 (stereo unspecified),–,–,–,–,–,–
CCCCCCCCN1C(=O)[C@@H](CC(=O)N2CCCCC2)C[C@@]2(C(=O)OC)C1=C[C@H](C1CCCC1)O[C@@H]2C,–,·,·,·,·,–
CC1=CC(=O)C(C(C)C)=C/C1=N/OS(=O)(=O)c1ccccc1,–,64,81,71,75,–
CCCN(CCC)CCN1CCN(C(=O)[C@H](CCc2ccccc2)NC(=O)[C@H]2O[C@@H](n3cnc4c(N)ncnc43)[C@H](O)[C@@H]2O)CC1,–,·,·,·,·,–
COc1ccc(-c2sc3cc(OC)c(OC)cc3c2-c2ccc(O)cc2)cc1,–,38.3,·,–,–,–
CC(=O)Nc1ccc(CCc2nc3ccccc3[nH]2)cc1,–,–,–,–,–,–
CCSc1n[nH]c(=O)n1C,–,·,·,·,·,–
c1ccc(CN2CCN(c3ncnc4c3[nH]c3ccccc34)CC2)cc1,–,–,–,46,–,–
CC[C@H](C)C(C(=O)N1CCN(C(=O)OC(C)(C)C)CC1)n1cc(C(CC(C)C)NC(=O)OC(C)(C)C)nn1 (stereo partly specified),–,–,–,–,–,–
Cn1cccc([N+](=O)[O-])c1=O,–,·,·,·,·,–
C=CCn1c(CSc2ccccc2[N+](=O)[O-])n[nH]c1=S,–,–,–,–,–,–
Cc1ccc(O)c(C2=Nc3ccccc3N=C(c3ccc([N+](=O)[O-])cc3)C2)c1,–,–,–,–,–,40.9
Cc1ccc(Nc2ccc(NCc3ccccc3)nn2)cc1C,–,–,–,–,–,–
Cc1cc(CNC(=O)Cc2c(F)cccc2Cl)nn1C,·,–,19,–,–,·
O=C(N[C@@H](Cc1cccnc1)C(=O)N1CCC[C@H]1C(=O)NC1CCCC1)c1ccccc1,–,·,·,·,·,–

# Screening data: PubChem BioAssay, The Scripps Research Institute Molecular Screening Center
